Data: PMC4633020 (Journal of medicinal chemistry, 2015)
“Also recorded” adds a separate entry of the source.

Tests used:
[1] = target: PBP2a of S. aureus (Staphylococcus aureus, UniProt P07944); test: BOCILLIN FL binding assay for PBP2a; conditions: at concentrations of up to 100 μg/mL
[2] = tested on: PBPs in the E. faecium membrane fractions; test: PBP inhibition in E. faecium membrane fractions; type: binding; conditions: data less clear due to low PBP copy numbers
[3] = tested on: other bacteria in the ESKAPE panel; test: Antibacterial screening against the ESKAPE panel; type: cell-based; conditions: result in words
[4] = tested on: E. faecium NCTC 7171; test: MIC, broth microdilution; type: cell-based, Enterococcus faecium; conditions: for MIC: Enterococcus faecium, NCTC7171, E. faecium NCTC 7171; for antibacterial activity against E. faecium (in words): SAR discussion, E. faecium NCTC 7171
[5] = In vitro metabolic stability in human liver S9; type: in vitro ADME; conditions: calculated from in vitro half-life in human liver S9
[6] = tested on: PBP5fm of E. faecium; test: BOCILLIN FL binding assay for PBP5fm; conditions: at up to 100 μg/mL
How it was run: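 Recombinant PBP5 (aa 34-678, E. faecium D63r) carried an N-terminal His-tag, was expressed in E. coli BL21(DE3), and was purified by anion exchange then metal chelate column. Enzyme (40 μM final) was preincubated with test compound in 25 mM Hepes, 1 M NaCl, pH 7.0 at 37 °C. BOCILLIN FL (30 μM final) was then added, with incubations of 20 min. Labelling was read by 12% SDS-PAGE fluorescence scan and band quantitation against a no-inhibitor control.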

[7] = Plasma-protein binding, equilibrium dialysis; type: in vitro ADME; conditions: human plasma
[8] = Hemolysis assay; conditions: red blood cells
[9] = tested on: transcription; test: In vitro transcription assay; type: biochemical; conditions: T7 transcription kit
[10] = tested on: transcription and translation (β-galactosidase expression); test: Tandem in vitro transcription and translation assay; type: biochemical, Escherichia coli; conditions: E. coli S30 extract
[11] = tested on: E. faecium NCTC7171; test: Macromolecular synthesis assays; type: cell-based, Enterococcus faecium; conditions: 2 × MIC (8 μg/mL), 120 min

Sequence of PBP2a of S. aureus (P07944 whole entry): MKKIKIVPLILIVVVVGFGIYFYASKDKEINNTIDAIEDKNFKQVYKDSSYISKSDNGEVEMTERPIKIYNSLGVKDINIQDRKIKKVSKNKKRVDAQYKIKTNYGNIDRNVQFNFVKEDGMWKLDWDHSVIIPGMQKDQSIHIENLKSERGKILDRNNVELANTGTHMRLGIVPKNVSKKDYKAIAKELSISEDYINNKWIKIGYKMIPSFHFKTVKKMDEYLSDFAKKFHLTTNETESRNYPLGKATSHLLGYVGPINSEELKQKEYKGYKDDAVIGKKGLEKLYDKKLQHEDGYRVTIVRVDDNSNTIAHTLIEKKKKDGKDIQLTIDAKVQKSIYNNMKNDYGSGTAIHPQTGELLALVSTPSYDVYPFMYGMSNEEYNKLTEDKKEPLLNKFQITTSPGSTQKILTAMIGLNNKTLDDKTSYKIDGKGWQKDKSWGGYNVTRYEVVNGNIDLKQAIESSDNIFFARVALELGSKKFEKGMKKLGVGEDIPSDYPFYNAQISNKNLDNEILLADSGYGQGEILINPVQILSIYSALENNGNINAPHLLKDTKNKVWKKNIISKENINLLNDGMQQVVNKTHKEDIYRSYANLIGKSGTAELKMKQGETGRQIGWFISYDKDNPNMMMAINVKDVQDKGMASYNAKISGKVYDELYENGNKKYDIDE

Row | SMILES | MIC [4] [µg/mL] | antibacterial activity against E. faecium (in words) [4] | also measured
1 | CC1=C(C(N)=O)C(c2ccc(C(C)C)cc2)n2nc(SCc3ccccc3)nc2N1 (centres unmarked) [Compound 1, 2-(Benzylthio)-7-(4-isopropylphenyl)-5-methyl-4,7-dihydro-[1,2,4]triazolo[1,5-a]pyrimidine-6-carboxamide] | ≤ 8 |  | inhibition of recombinant PBP2a [1]: no inhibition; also recorded: did not inhibit; inhibition of PBPs in E. faecium membranes [2]: did not inhibit; antibacterial activity against the other bacteria in the ESKAPE panel [3]: No antibacterial activity; Apparent intrinsic clearance [5]: 11.1 mLmin^−1kg^−1; inhibition of PBP5fm [6]: no inhibition; also recorded: did not inhibit
2 | CC1=C(C(N)=O)C(c2ccccc2)n2nc(SCc3ccccc3)nc2N1 (centres unmarked) [Compound 2] |  | loss of antibacterial activity | 
3 | CCc1ccc(C2C(C(N)=O)=C(C)Nc3nc(SCc4ccccc4)nn32)cc1 (centres unmarked) [Compound 4] | ≤ 8 |  | 
4 | CC1=C(C(N)=O)C(c2ccc(O)cc2)n2nc(SCc3ccccc3)nc2N1 (centres unmarked) [Compound 6] |  | loss of antimicrobial activity | 
5 | COc1ccc(C2C(C(N)=O)=C(C)Nc3nc(SCc4ccccc4)nn32)cc1 (centres unmarked) [Compound 7] |  | devoid of activity | 
6 | COc1ccc(C2C(C(N)=O)=C(C)Nc3nc(SCc4ccccc4)nn32)cc1O (centres unmarked) [Compound 8] |  | loss of antimicrobial activity | 
7 | COc1ccc(C2C(C(N)=O)=C(C)Nc3nc(SCc4ccccc4)nn32)cc1OC (centres unmarked) [Compound 9] |  | loss of antimicrobial activity | 
8 | CC1=C(C(N)=O)C(c2ccc(OC(C)C)cc2)n2nc(SCc3ccccc3)nc2N1 (centres unmarked) [Compound 10, 2-(Benzylthio)-7-(4-isopropoxyphenyl)-5-methyl-4,7-dihydro-[1,2,4]triazolo[1,5-a]pyrimidine-6-carboxamide] | ≤ 8 |  | Plasma-protein binding (in words) [7]: high; Apparent intrinsic clearance [5]: 10.9 mLmin^−1kg^−1
9 | CC1=C(C(N)=O)C(c2ccc(OC(F)(F)F)cc2)n2nc(SCc3ccccc3)nc2N1 (centres unmarked) [Compound 11] | ≤ 8 | retained activity | 
10 | CSc1ccc(C2C(C(N)=O)=C(C)Nc3nc(SCc4ccccc4)nn32)cc1 (centres unmarked) [Compound 12] |  | devoid of activity | 
11 | CCSc1ccc(C2C(C(N)=O)=C(C)Nc3nc(SCc4ccccc4)nn32)cc1 (centres unmarked) [Compound 13, 2-(Benzylthio)-7-(4-ethylthiophenyl]-5-methyl-4,7-dihydro[1,2,4]-triazolo[1,5-a]pyrimidine-6-carboxamide] |  |  | improvement of the anti-E. faecium activity ([4]; compared to the 4-OCH3 (7) and 4-SMe (12) derivatives): 32 fold; Plasma-protein binding (in words) [7]: high; Apparent intrinsic clearance [5]: <10.4 mLmin^−1kg^−1
12 | CC1=C(C(N)=O)C(c2ccc(N(C)C)cc2)n2nc(SCc3ccccc3)nc2N1 (centres unmarked) [Compound 16, 2-(Benzylthio)-7-(4-dimethylaminophenyl)-5-methyl-4,7-dihydro[1,2,4]triazolo[1,5-a]pyrimidine-6-carboxamide] | ≤ 8 |  | hemolysis at 64 μg/mL [8]: 1 to 2%; effect on in vitro transcription [9]: did not show any effect; effect on in vitro transcription and translation [10]: did not show any effect; Apparent intrinsic clearance [5]: <10.4 mLmin^−1kg^−1; inhibition of peptidoglycan biosynthesis ([11]; D-[2,3-3H]-alanine incorporation): notable inhibition; inhibition of translation (protein synthesis) ([11]; L-[4,5-3H]-leucine incorporation): did not inhibit; inhibition of transcription (RNA synthesis) ([11]; [5,6-3H]-uridine incorporation): did not inhibit; inhibition of replication (DNA synthesis) ([11]; [methyl-3H]-thymidine incorporation): did not inhibit
13 | CCN(CC)c1ccc(C2C(C(N)=O)=C(C)Nc3nc(SCc4ccccc4)nn32)cc1 (centres unmarked) [Compound 17] | ≤ 8 |  | 
14 | CCN(CC)CCOc1ccc(C2C(C(N)=O)=C(C)Nc3nc(SCc4ccccc4)nn32)cc1 (centres unmarked) [Compound 20] |  | no activity | 
15 | CC1=C(C(N)=O)C(c2ccc(C(F)(F)F)cc2)n2nc(SCc3ccccc3)nc2N1 (centres unmarked) [Compound 21] | ≤ 8 | retained activity | 
16 | CC1=C(C(N)=O)C(c2ccc(F)cc2)n2nc(SCc3ccccc3)nc2N1 (centres unmarked) [Compound 22] |  | did not show any activity | 
17 | CC1=C(C(N)=O)C(c2ccc(Cl)cc2)n2nc(SCc3ccccc3)nc2N1 (centres unmarked) [Compound 23] |  | did not show any activity | 
18 | CC1=C(C(N)=O)C(c2ccc(C#N)cc2)n2nc(SCc3ccccc3)nc2N1 (centres unmarked) [Compound 24] |  | retained activity | 
19 | CC1=C(C(N)=O)C(c2ccccc2C(F)(F)F)n2nc(SCc3ccccc3)nc2N1 (centres unmarked) [Compound 27] |  | inactive | 
